Measurements as given in ChEMBL document CHEMBL3425405, “Discovery of Small Molecules for Up-Regulating the Translation of Antiamyloidogenic Secretase, a Disintegrin and Metalloproteinase 10 (ADAM10), by Binding to the G-Quadruplex-Forming Sequence in the 5' Untranslated Region (UTR) of Its mRNA” (J Med Chem, 2015).
Activity calls are given as the source filed them. No cut-off for these calls is given here.

Assays:
HeLa [1] = assay: Binding affinity to ADAM10 5'-UTR mutant RNA QGRS (unknown origin) transfected in human HeLa cells assessed as increase in luciferase mRNA expression at 0.5 to 2.5 uM after 24 hrs by RT-PCR method; assay type: cell-based
[2] = Binding affinity to 5'-end biotinylated ADAM10 A10-RNA QGRS (unknown origin) by surface plasmon resonance assay method
Summary of the method: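 SPR with 5′-biotinylated A10-RNA-Wt or A10-RNA-Mut immobilized on a neutravidin chip in running buffer (50 mM Tris-HCl pH 7.5, 100 mM KCl). Ligand serial dilutions in running buffer injected at 20 μL/min for association, then dissociation. Chip regenerated with 50 mM NaOH between runs.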

HeLa [3] = assay: Binding affinity to ADAM10 A10-RNA QGRS (unknown origin) transfected in human HeLa cells assessed as increase in ADAM10 translation efficiency at 2.5 uM after 24 hrs by Renilla/firefly dual luciferase reporter assay; assay type: cell-based
Summary of the method: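 HeLa cells transfected with 0.8 μg A10-Wt, A10-Mut or A10-Del plasmid (G-quadruplex motif upstream of Renilla in psiCHECK-2). Screening: 24 h at a single 2 μM concentration. Follow-up: plasmid for 12 h, then 0, 0.5, 1 or 2.5 μM for 24 h. Renilla normalized to firefly, relative to untreated control; mean ± SD of three independent measurements.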

[4] = Binding affinity to ADAM10 A10-RNA QGRS (unknown origin) assessed as increase in RNA-ligand complexes at 0.5 to 10 fold excess compound level by native gel electrophoresis method
Summary of the method: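 A10-RNA-Wt labeled with Cy3/Cy5 folded in 100 mM KCl, 10 mM Tris-HCl, 0.1 mM EDTA (pH 7.5): 95 °C for 5 min, then cooled to room temperature over 90 min. RNA (2 μM) incubated 5 min at room temperature in the dark with 0, 0.5, 1, 5 or 10-fold excess compound. Run on native 16% polyacrylamide gel at 4 °C.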

[5] = Selectivity index, ratio of affinity to N-Ras RNA QGRS (unknown origin) to ADAM10 A10-Wt RNA QGRS (unknown origin) by Renilla/firefly dual luciferase reporter assay
[6] = Binding affinity to ADAM10 A10-mutant RNA QGRS (unknown origin) by surface plasmon resonance method
HeLa [7] = assay: Toxicity against human HeLa cells assessed as effect on cell number at 0.5 to 2.5 uM after 24 hrs; assay type: cell-based
Summary of the method: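 HeLa cells inspected for cell number and morphology before the luciferase read-out, after reporter-plasmid transfection and 24 h exposure to 0, 0.5, 1 or 2.5 μM compound.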

[8] = target: T1, Disintegrin and metalloproteinase domain-containing protein 10 (Homo sapiens) (UniProt O14672); assay: Activation of human recombinant ADAM10 assessed as increase in enzyme activity at 0.25 to 4 uM pre-incubated for 20 mins before fluorogenic alpha-secretase substrate addition and measured 1 hr post substrate addition by monochromator-based multimode microplate reader based method
T1 sequence (whole entry): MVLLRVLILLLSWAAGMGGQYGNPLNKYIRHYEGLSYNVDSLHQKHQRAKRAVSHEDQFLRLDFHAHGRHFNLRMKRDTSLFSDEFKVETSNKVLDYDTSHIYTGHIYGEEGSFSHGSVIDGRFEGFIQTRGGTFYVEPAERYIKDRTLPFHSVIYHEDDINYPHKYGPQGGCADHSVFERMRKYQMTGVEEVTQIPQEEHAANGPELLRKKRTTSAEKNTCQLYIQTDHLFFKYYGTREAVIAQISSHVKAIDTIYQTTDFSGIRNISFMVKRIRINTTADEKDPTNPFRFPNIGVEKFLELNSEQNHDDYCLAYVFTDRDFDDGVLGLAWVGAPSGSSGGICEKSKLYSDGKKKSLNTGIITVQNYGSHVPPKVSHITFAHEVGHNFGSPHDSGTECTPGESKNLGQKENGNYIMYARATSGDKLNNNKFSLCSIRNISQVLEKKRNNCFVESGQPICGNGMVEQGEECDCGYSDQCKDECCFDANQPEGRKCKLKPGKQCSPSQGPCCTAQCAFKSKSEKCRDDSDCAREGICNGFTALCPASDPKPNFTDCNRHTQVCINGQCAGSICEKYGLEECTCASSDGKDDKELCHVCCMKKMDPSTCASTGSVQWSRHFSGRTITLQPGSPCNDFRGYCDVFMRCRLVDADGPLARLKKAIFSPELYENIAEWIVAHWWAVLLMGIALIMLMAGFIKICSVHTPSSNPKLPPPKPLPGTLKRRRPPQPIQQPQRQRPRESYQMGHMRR
Summary of the method: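 Recombinant human ADAM10 (50 ng total protein per sample) preincubated 20 min with 0, 0.25, 0.5, 1, 2, 4 μM compound. Then 2× reaction buffer added (50 μM Tris, 4 μM ZnCl2, 0.01% Brij-35, pH 9.0) with 20 μM fluorogenic α-secretase substrate. Incubated 1 h at 37 °C in the dark; fluorescence read at ex 340/em 490 nm.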

HeLa [9] = assay: Binding affinity to ADAM10 5'-UTR mutant RNA QGRS (unknown origin) transfected in human HeLa cells assessed as increase in ADAM10 translation efficiency at 1 uM after 24 hrs by Renilla/firefly dual luciferase reporter assay; assay type: cell-based
Summary of the method: (§1)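 HeLa cells transfected with 0.8 μg 5′UTR-Wt or 5′UTR-Mut dual-luciferase plasmid. After 12 h, incubated 24 h with 0, 0.5, 1 or 2.5 μM compound. Renilla luciferase normalized to firefly and expressed relative to the ligand-free control; mean ± SD of three independent experiments, each in triplicate.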

HeLa [10] = assay: Binding affinity to ADAM10 5'-UTR RNA QGRS (unknown origin) transfected in human HeLa cells assessed as increase in ADAM10 translation efficiency at 2.5 uM after 24 hrs by Renilla/firefly dual luciferase reporter assay; assay type: cell-based; summary of the method: as §1
HeLa [11] = assay: Binding affinity to ADAM10 5'-UTR RNA QGRS (unknown origin) transfected in human HeLa cells assessed as increase in luciferase mRNA expression at 0.5 to 2.5 uM after 24 hrs by RT-PCR method; assay type: cell-based
[12] = Effect on secondary structure of ADAM10 A10-RNA QGRS (unknown origin) by CD spectroscopy
HEK293 = assay: Reduction in Abeta40 protein production in APP expressing HEK cells at 1.5 uM after 48 hrs by ELISA method; assay type: functional, Homo sapiens; design: scale not given: the % may be the effect or the level left
Summary of the method: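 HEK-APP cells treated 48 h with increasing compound concentrations (0.75, 1, 1.5 μM). Secreted Aβ40 in equal amounts of conditioned medium quantified by sandwich ELISA. Values expressed relative to blank control; mean ± SD of three independent experiments.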

HeLa [13] = assay: Binding affinity to N-Ras RNA QGRS (unknown origin) transfected in human HeLa cells assessed as increase in ADAM10 translation efficiency at 2.5 uM after 24 hrs by Renilla/firefly dual luciferase reporter assay; assay type: cell-based
Summary of the method: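 HeLa cells carrying luciferase reporter plasmids with the N-Ras, Bcl-2 or VEGF 5′-UTR quadruplex (or its mutant) treated with compound up to 2.5 μM for 24 h. Renilla/firefly luciferase activity then measured.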

Kd [2]: 0.0061 mM
Activity [4]: Active
Selectivity Index [5]: 3
Kd [6]: 700 mM
Activity [8]: Active
Activity [12]: inactive
SMILES: CCn1c2ccccc2c2cc(/C=C/c3cc(N4CCN(C)CC4)c4ccccc4[n+]3C)ccc21.[I-]
Activity (HeLa [1]): inactive
Activity (HeLa [3]): 87.3%
Activity (HeLa [7]): Non-toxic
Activity (HeLa [9]): inactive
Activity (HeLa [10]): 44.8%
Activity (HeLa [11]): inactive
Activity (HEK293): 40.8%
Activity (HeLa [13]): 20%
